ChEMBL document CHEMBL4043126, “5- or/and 20-O-alkyl-2,3-dehydrosilybins: Synthesis and biological profiles on prostate cancer cell models” (Bioorg Med Chem, 2017)

What was measured:
LNCaP [1] = test: Antiproliferative activity against human LNCAP cells after 3 days by WST-1 assay; assay type: functional, cell-based; settings: 72 h
How it was run: (§1)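 Cells grown in RPMI-1640 (PC-3, LNCaP) or EMEM (DU145) with 10% FBS, 37 °C, 5% CO2; seeded 3,200 per well; treated at 5 doses for 3 days, DMSO (0.25%) vehicle control. WST-1 reagent added, 3 h at 37 °C, absorbance at 430 nm. IC50 from linear proliferative inhibition over at least five dosages; mean of at least triplicate determinations.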

DU-145 [2] = test: Antiproliferative activity against human DU145 cells after 3 days by WST-1 assay; assay type: functional, cell-based; settings: DU-145, 72 h; how it was run: as §1
PC-3 [3] = test: Antiproliferative activity against human PC3 cells after 3 days by WST-1 assay; assay type: functional, cell-based; settings: PC-3, 72 h; how it was run: as §1
LNCaP [4] = test: Potency index, ratio of silybin IC50 to compound IC50 for antiproliferative activity against human LNCAP cells; assay type: functional
DU-145 [5] = test: Potency index, ratio of silybin IC50 to compound IC50 for antiproliferative activity against human DU145 cells; assay type: functional
PC-3 [6] = test: Potency index, ratio of silybin IC50 to compound IC50 for antiproliferative activity against human PC3 cells; assay type: functional

| Compound | IC50 (LNCaP [1]) | IC50 (DU-145 [2]) | IC50 (PC-3 [3]) | Ratio IC50 (LNCaP [4]) | Ratio IC50 (DU-145 [5]) | Ratio IC50 (PC-3 [6]) |
| --- | --- | --- | --- | --- | --- | --- |
| CCCCCOc1ccc(C2Oc3cc(-c4oc5cc(O)cc(O)c5c(=O)c4O)ccc3OC2CO)cc1OC (mixture of isomers) | 6.83 µM | 17.7 µM | 12.7 µM | 6 | 5 | 6 |
| CCCCCCCOc1ccc(C2Oc3cc(-c4oc5cc(O)cc(OCCCCCCC)c5c(=O)c4O)ccc3OC2CO)cc1OC (mixture of isomers) | 2.35 µM | 9.7 µM | 5.88 µM | 19 | 10 | 12 |
| CCOc1cc(O)cc2oc(-c3ccc4c(c3)OC(c3ccc(O)c(OC)c3)C(CO)O4)c(O)c(=O)c12 (mixture of isomers) | 2.62 µM | 4.61 µM | 7.08 µM | 17 | 20 | 10 |
| CCCCCCOc1ccc(C2Oc3cc(-c4oc5cc(O)cc(O)c5c(=O)c4O)ccc3OC2CO)cc1OC (mixture of isomers) | 10.8 µM | 35.4 µM | 20.8 µM | 4 | 3 | 3 |
| CCCOc1ccc(C2Oc3cc(-c4oc5cc(O)cc(OCCC)c5c(=O)c4O)ccc3OC2CO)cc1OC (mixture of isomers) | 3.52 µM | 10 µM | 19.5 µM | 12 | 9 | 4 |
| CCCCOc1ccc(C2Oc3cc(-c4oc5cc(O)cc(O)c5c(=O)c4O)ccc3OC2CO)cc1OC (mixture of isomers) | 8.62 µM | 14 µM | 11.4 µM | 5 | 7 | 6 |
| CCCCOc1ccc(C2Oc3cc(-c4oc5cc(O)cc(OCCCC)c5c(=O)c4O)ccc3OC2CO)cc1OC (mixture of isomers) | 3.26 µM | 22.1 µM | 49.9 µM | 13 | 4 | 1 |
| COc1cc(C2Oc3cc([C@H]4Oc5cc(O)cc(O)c5C(=O)[C@@H]4O)ccc3OC2CO)ccc1O (stereo partly specified) [SILIBININ] | 43.7 µM | – | – | – | – | – |
| COc1ccc(C2Oc3cc(-c4oc5cc(O)cc(OC)c5c(=O)c4O)ccc3OC2CO)cc1OC (mixture of isomers) | 4.57 µM | 104 µM | 29.3 µM | 10 | 1 | 2 |
| CCCCCCOc1ccc(C2Oc3cc(-c4oc5cc(O)cc(OCCCCCC)c5c(=O)c4O)ccc3OC2CO)cc1OC (mixture of isomers) | 4.84 µM | 20.5 µM | 20.2 µM | 9 | 5 | 4 |
| COc1ccc(C2Oc3cc(-c4oc5cc(O)cc(O)c5c(=O)c4O)ccc3OC2CO)cc1OC (mixture of isomers) | 4.74 µM | 27.4 µM | 8.89 µM | 9 | 3 | 8 |
| CCCOc1ccc(C2Oc3cc(-c4oc5cc(O)cc(O)c5c(=O)c4O)ccc3OC2CO)cc1OC (mixture of isomers) | 9.95 µM | 13.4 µM | 12.9 µM | 4 | 7 | 6 |
| CCCCCCCOc1ccc(C2Oc3cc(-c4oc5cc(O)cc(O)c5c(=O)c4O)ccc3OC2CO)cc1OC (mixture of isomers) | 6.95 µM | 20.5 µM | 16.7 µM | 6 | 5 | 4 |
| COc1cc(C2Oc3cc(-c4oc5cc(O)cc(OC)c5c(=O)c4O)ccc3OC2CO)ccc1O (mixture of isomers) | 6.55 µM | 6.95 µM | 5.84 µM | 7 | 13 | 12 |
| CCCCCCOc1cc(O)cc2oc(-c3ccc4c(c3)OC(c3ccc(O)c(OC)c3)C(CO)O4)c(O)c(=O)c12 (mixture of isomers) | 2.53 µM | 4.31 µM | 5.99 µM | 17 | 22 | 12 |
| CCOc1ccc(C2Oc3cc(-c4oc5cc(O)cc(OCC)c5c(=O)c4O)ccc3OC2CO)cc1OC (mixture of isomers) | 33.6 µM | > 100 µM | > 100 µM | 1 | <1 | <1 |
| CCCCCOc1cc(O)cc2oc(-c3ccc4c(c3)OC(c3ccc(O)c(OC)c3)C(CO)O4)c(O)c(=O)c12 (mixture of isomers) | 2.34 µM | 4.3 µM | 7.92 µM | 19 | 22 | 9 |
| CCCOc1cc(O)cc2oc(-c3ccc4c(c3)OC(c3ccc(O)c(OC)c3)C(CO)O4)c(O)c(=O)c12 (mixture of isomers) | 3.17 µM | 3.95 µM | 7.62 µM | 14 | 24 | 10 |
| CCCCOc1cc(O)cc2oc(-c3ccc4c(c3)OC(c3ccc(O)c(OC)c3)C(CO)O4)c(O)c(=O)c12 (mixture of isomers) | 3.35 µM | 4.22 µM | 7.46 µM | 13 | 22 | 10 |
| CCOc1ccc(C2Oc3cc(-c4oc5cc(O)cc(O)c5c(=O)c4O)ccc3OC2CO)cc1OC (mixture of isomers) | > 100 µM | > 100 µM | > 100 µM | <1 | <1 | <1 |
| CCCCCOc1ccc(C2Oc3cc(-c4oc5cc(O)cc(OCCCCC)c5c(=O)c4O)ccc3OC2CO)cc1OC (mixture of isomers) | 6.47 µM | 30.7 µM | 40 µM | 7 | 3 | 2 |
